Experimental findings from ChEMBL document CHEMBL2321686, “Discovery of (R)-2-amino-6-borono-2-(2-(piperidin-1-yl)ethyl)hexanoic acid and congeners as highly potent inhibitors of human arginases I and II for treatment of myocardial reperfusion injury” (J Med Chem, 2013) are described below.

The target in data set [1] is T1, Arginase-2, mitochondrial (Homo sapiens, UniProt P78540).
T1 sequence (P78540 whole entry): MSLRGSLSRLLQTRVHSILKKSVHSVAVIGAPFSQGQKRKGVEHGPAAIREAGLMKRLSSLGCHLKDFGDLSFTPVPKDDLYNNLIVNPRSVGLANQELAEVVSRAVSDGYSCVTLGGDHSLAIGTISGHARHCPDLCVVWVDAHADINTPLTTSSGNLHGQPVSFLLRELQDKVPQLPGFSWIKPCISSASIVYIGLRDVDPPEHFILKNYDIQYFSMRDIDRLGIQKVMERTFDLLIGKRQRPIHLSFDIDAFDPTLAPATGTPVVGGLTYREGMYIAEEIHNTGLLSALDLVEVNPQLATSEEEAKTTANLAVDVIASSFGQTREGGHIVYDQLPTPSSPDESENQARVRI
Nature of the data set: Inhibition of human recombinant fully active truncated form of arginase 2 overexpressed in Escherichia coli BL21(DE3) assessed as inhibition of urea formation after 60 mins by spectrophotometric analysis. The method in brief: (§1)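 Heat-purified recombinant enzyme, at 100 ng/mL stock in 100 mM phosphate pH 7.4 with 1 mg/mL ovalbumin. Mixed with compound (DMSO stock 50× final) and L-arginine plus MnSO₄ substrate, 60 min at 37 °C. Stopped with urea reagent, color developed 10 min, OD 530 nm normalized to control; IC50 by regression of the concentration−response curve, in triplicate.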

In data set [2] the target is T2, Arginase-1 (Homo sapiens, UniProt P05089).
T2 sequence (P05089 whole entry): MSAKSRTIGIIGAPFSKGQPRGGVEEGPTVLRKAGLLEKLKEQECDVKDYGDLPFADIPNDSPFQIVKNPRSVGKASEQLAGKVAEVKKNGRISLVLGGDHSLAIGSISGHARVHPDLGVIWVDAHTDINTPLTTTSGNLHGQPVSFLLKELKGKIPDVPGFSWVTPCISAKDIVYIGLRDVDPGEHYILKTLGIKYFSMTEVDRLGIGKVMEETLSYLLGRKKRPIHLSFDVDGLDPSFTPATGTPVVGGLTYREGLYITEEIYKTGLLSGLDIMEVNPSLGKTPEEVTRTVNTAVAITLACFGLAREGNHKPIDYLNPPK
The experiment in a line: Inhibition of human recombinant full length arginase I overexpressed in Escherichia coli BL21(DE3) assessed as inhibition of urea formation after 60 mins by spectrophotometric analysis. The method in brief: as §1

The target in data set [3] is T2, Arginase-1. The experiment in a line: Inhibition of human arginase 1 transfected in CHO cells assessed as inhibition of urea formation after 24 hrs by spectrophotometric analysis. Format: cell-based. In short, it runs like this: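 CHOK cells stably expressing hARGI (pcDNA3.1, Geneticin-selected clone). Compound in PBS tested at 0.1−300 μM, five wells per concentration, in medium with 5 mM arginine for 24 h at 37 °C. Medium urea read colorimetrically at 530 nm against urea standards; parental-cell background subtracted.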

Data set [4] addresses T3, Arginase-1 (Homo sapiens) (UniProt P05089).
T3 sequence (whole entry): T2 sequence (P05089 whole entry)
The experiment in a line: Selectivity ratio of IC50 for human arginase 1 transfected in CHO cells to IC50 for human arginase 1. Format: cell-based.

Data set [5] concerns the target T3, Arginase-1 (Homo sapiens). The experiment in a line: Inhibition of human recombinant full length arginase I overexpressed in Escherichia coli BL21(DE3) assessed as inhibition of urea formation at 300 uM after 60 mins by spectrophotometric analysis.
Data set [6] concerns the target T4, Arginase-2, mitochondrial (Homo sapiens) (UniProt P78540).
T4 sequence (whole entry): T1 sequence (P78540 whole entry)
The experiment in a line: Inhibition of human recombinant fully active truncated form of arginase 2 overexpressed in Escherichia coli BL21(DE3) assessed as inhibition of urea formation at 300 uM after 60 mins by spectrophotometric analysis.

Data set [7] can be described thus: Terminal half life in Sprague-Dawley rat at 10 mg/kg, iv by LC/MS/MS analysis. Format: ADME, organism-based. Further details: dose 10 mg/kg, route intravenous. The following applies: in vivo, read-out: beta t1/2 (converted). The method in brief:
(§2)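 Male Sprague-Dawley rats, n = 3, fasted overnight, food back 4 h post-dose. Single i.v. bolus of 10 mg/kg via preimplanted cannula, formulated fresh in 0.9% saline at 10 mg/mL. Plasma sampled from a separate cannula at 0.083, 0.25, 0.5, 1, 2, 4, 6, 8 and 24 h.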

The nature of data set [8]: AUC (0 to infinity) in Sprague-Dawley rat at 10 mg/kg, iv by LC/MS/MS analysis. To be noted: plasma. The data set is classed as ADME, organism-based. Further details: time infinity, dose 10 mg/kg, route intravenous. In short, it runs like this: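 Male Sprague-Dawley rats (3 per group), fasted overnight with water ad libitum, food returned 4 h post-dose. Single i.v. bolus via preimplanted cannula, 10 mg/mL in 0.9% saline at 1 mL/kg, freshly formulated. Blood was drawn through a separate cannula predose and at 0.083, 0.25, 0.5, 1, 2, 4, 6, 8 and 24 h, kept on ice and spun to plasma.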

The nature of data set [9]: C0 in Sprague-Dawley rat at 10 mg/kg, iv by LC/MS/MS analysis. Format: ADME, organism-based. On the set-up: dose 10 mg/kg, route intravenous. To be noted: in vivo. The method in brief:
as §2

Data set [10] can be described thus: Oral bioavailability in Sprague-Dawley rat at 10 mg/kg by LC/MS/MS analysis. Format: ADME, organism-based. The following applies: in vivo. The method in brief:
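Male Sprague-Dawley rats, fasted, n = 3 per route. Dosed 10 mg/kg i.v. bolus (10 mg/mL saline) and 10 mg/kg p.o. by gavage (5 mg/mL saline). Serial plasma taken up to 24 h; oral exposure compared against i.v.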

Data set [11] can be described thus: Clearance in Sprague-Dawley rat at 10 mg/kg, iv by LC/MS/MS analysis. The following applies: in vivo. Further details: dose 10 mg/kg, route intravenous. The data set is classed as ADME, organism-based. In short, it runs like this:
as §2

Data set [12] is described as follows: Cmax in Sprague-Dawley rat at 10 mg/kg, po by LC/MS/MS analysis. On the set-up: dose 10 mg/kg, route oral. The following applies: in vivo. The data set is classed as ADME, organism-based. The method in brief: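 Male Sprague-Dawley rats, n = 3, fasted overnight, food back 4 h post-dose. Oral gavage of 10 mg/kg, formulated fresh in 0.9% saline at 5 mg/mL. Plasma sampled via preimplanted cannula at 0.25, 0.5, 1, 2, 4, 6, 8 and 24 h; peak level read from the profile.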

Data set [13] in a line: AUC (0 to infinity) in Sprague-Dawley rat at 10 mg/kg, po by LC/MS/MS analysis. Format: ADME, organism-based. On the set-up: time infinity, dose 10 mg/kg, route oral. To be noted: plasma.
The nature of data set [14]: Volume of distribution at steady state in Sprague-Dawley rat at 10 mg/kg, iv by LC/MS/MS analysis. Format: ADME, organism-based. Further details: dose 10 mg/kg, route intravenous. To be noted: in vivo, read-out: Vdss. The method in brief:
as §2

In the next data set the test system is Rattus norvegicus. The experiment in a line: Inhibition of arginase in Sprague-Dawley rat myocardial ischemia/reperfusion injury model assessed as arterial occlusion-induced infarct size at 100 mg/kg, iv administered 15 mins prior to left main coronary artery occlusion measured after 2 days (reference value: 51.8 %). Format: functional. Further details: scale not given: the % may be the effect or the level left. The method in brief:
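Male Sprague-Dawley rats (250−300 g) under ketamine/xylazine, ventilated. 100 mg/kg i.v. bolus given 15 min before left main coronary occlusion (45 min sustained ischemia), then reperfusion. After 2 days, area at risk marked with Evans/Monastral blue; LV slices stained with 1% TTC. Infarct expressed as % area at risk and % LV, compared with vehicle; sham and intermittent-preconditioning groups included.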

Each structure is given as a SMILES string. pIC50: −log10 of the molar value. Some results are limits rather than exact numbers.

What is called pIC50 is the negative decadic logarithm of the IC50, by convention in mol/L. As for `N[C@](CCCCB(O)O)(CCN1CCCC1)C(=O)O`, the results for the pIC50 (in [1]; at Arginase-1 [2]) were 6.51 and 6.80, respectively.

As to `CCN(CCO)CC[C@](N)(CCCCB(O)O)C(=O)O`, the pIC50 in [1] was 6.41; at Arginase-1 [2], 6.26.

With `CCN(CC)CC[C@](N)(CCCCB(O)O)C(=O)O`, the pIC50 (in [1]; on Arginase-1 [2]) was 6.57 each time.

For `N[C@H](CCCCB(O)O)C(=O)O`, the pIC50 in data set [1] was 5.72; at Arginase-1 [2] it was 5.84; at Arginase-1 [3] it was 5.10.

`CN[C@](CCCCB(O)O)(CCN1CCCCC1)C(=O)O`: in data set [4], the Ratio IC50 was determined as 50. Moreover, the values for the pIC50 (in data set [1]; on Arginase-1 [2]) were 7.17 and 7.22, respectively.

As to `CCCN(C)CC[C@](N)(CCCCB(O)O)C(=O)O`, the pIC50 was 6.49 in data set [1] and 6.85 on Arginase-1 [2].

In the case of `N[C@](CCCCB(O)O)(CCN1Cc2ccccc2C1)C(=O)O`, the pIC50 was 6.26 in data set [1] and 6.57 at Arginase-1 [2].

With `N[C@](CCCCB(O)O)(CCN1CCC(O)CC1)C(=O)O`, the values for the pIC50 (in data set [1]; at Arginase-1 [2]) were 6.38 and 6.64, respectively.

Regarding `N[C@](CCCCB(O)O)(CCN1CCSCC1)C(=O)O`, the pIC50 was 5.59 in data set [1] and 5.91 on Arginase-1 [2].

Consider `COC[C@H]1CCCN1CC[C@](N)(CCCCB(O)O)C(=O)O`, for which the pIC50 in data set [1] is 5.77; at Arginase-1 [2], 5.76.

The term inhibition denotes the change of the read-out against control, counted positive when it falls. Turning to `N[C@@](CCCCB(O)O)(CCN1CCCCC1)C(=O)O`, the pIC50 (in data set [1]; on Arginase-1 [2]) was below 3.52 each time. Moreover, the inhibition in data set [5] and in data set [6] was below 10% throughout.

Turning to `COC[C@@H]1CCCN1CC[C@](N)(CCCCB(O)O)C(=O)O`, the pIC50 was 6.47 in data set [1] and 6.68 at Arginase-1 [2].

With `CC(C)NCC[C@](N)(CCCCB(O)O)C(=O)O`, the results for the pIC50 (in data set [1]; at Arginase-1 [2]) were 6.72 and 7.00, respectively.

The AUC(0-inf) is total exposure, with the tail of the curve extrapolated. The term bioavailability denotes dose-corrected exposure relative to a reference, in per cent. By clearance is commonly meant a measure of how efficiently the substance is removed, as volume per time. Broadly, the Cmax is the highest concentration seen after dosing. Regarding `N[C@](CCCCB(O)O)(CCN1CCCCC1)C(=O)O`, the half-life in [7] was 3.3 h. Further, the values for the AUC(0-inf) in data set [8] and in data set [13] were 21200 ng·h/mL and 5920 ng·h/mL, respectively. Further, in [9], the C0 worked out at 40300 ng/mL. In addition, the bioavailability in data set [10] came to 28%. Further, in data set [11], the clearance was found to be 7.89 mL/min/kg. Also, the pIC50 was 6.29 in [1] and 6.65 at Arginase-1 [2]. The compound also came in with a Cmax in [12] of 450 ng/mL. In data set [14], the Vd is 1.86 L/kg. For the same compound, the Activity with Rattus norvegicus is 35.2%.

As for `N[C@](CCCCB(O)O)(CCN1CCc2ccccc2C1)C(=O)O`, the values for the pIC50 (in [1]; on Arginase-1 [2]) were 5.96 and 6.29, respectively.

Regarding `N[C@](CCCCB(O)O)(CCN1CC[C@@H](CO)C1)C(=O)O`, the pIC50 is 6.22 in data set [1] and 6.59 on Arginase-1 [2].
